Measurements: ChEMBL document CHEMBL1136045, “Synthesis, in vitro receptor binding, and in vivo evaluation of fluorescein and carbocyanine peptide-based optical contrast agents” (J Med Chem, 2002)

Molecular target: Gastrin-releasing peptide receptor (Rattus norvegicus, UniProt P52500)
Assay: In vitro binding affinity of [111In]DTPA-[Y4]-bombesin to bombesin receptor in the rat pancreatic acinar cell line, AR42J
How it was run: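 Competition binding on AR42-J rat pancreatic acinar cell membranes (~50 μg/well) with the tracer [111In]-DTPA-[P1,Y4]-bombesin and increasing concentrations of cold competitor. Buffer was 50 mM Tris-HCl pH 7.4, 5 mM MgCl2, 0.2 mg/mL BSA. Incubation 90 min at room temperature, then filtration and washing. Bound radioactivity was gamma-counted, and IC50 came from a four-parameter fit.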

Gastrin-releasing peptide receptor, sequence (P52500 whole entry): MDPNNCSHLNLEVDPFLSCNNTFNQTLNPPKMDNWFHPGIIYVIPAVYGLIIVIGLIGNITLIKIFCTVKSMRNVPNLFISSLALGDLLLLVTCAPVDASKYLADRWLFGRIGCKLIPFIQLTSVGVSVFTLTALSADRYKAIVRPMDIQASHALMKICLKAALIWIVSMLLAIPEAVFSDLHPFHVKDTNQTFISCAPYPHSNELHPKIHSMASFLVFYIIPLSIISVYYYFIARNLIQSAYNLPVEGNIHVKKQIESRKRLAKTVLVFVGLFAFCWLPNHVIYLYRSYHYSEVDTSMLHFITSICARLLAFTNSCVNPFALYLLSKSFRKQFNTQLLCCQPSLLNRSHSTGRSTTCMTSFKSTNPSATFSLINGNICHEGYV

IC50 [nM]	Structure (SMILES)
10.5	CSCC[C@H](NC(=O)[C@H](CC(C)C)NC(=O)[C@H](Cc1c[nH]cn1)NC(=O)CNC(=O)[C@@H](NC(=O)[C@H](C)NC(=O)[C@H](Cc1c[nH]c2ccccc12)NC(=O)[C@H](CCC(N)=O)NC(=O)[C@@H](N)CCCCN)C(C)C)C(N)=O
4.8	CSCC[C@H](NC(=O)[C@H](CC(C)C)NC(=O)[C@H](Cc1c[nH]cn1)NC(=O)CNC(=O)[C@@H](NC(=O)[C@H](C)NC(=O)[C@H](Cc1c[nH]c2ccccc12)NC(=O)[C@H](CCC(N)=O)NC(=O)[C@@H](N)CCCCNC(=O)CN(CCN(CCN(CC(=O)O)CC(=O)O)CC(=O)O)CC(=O)O)C(C)C)C(N)=O
5.8	CSCC[C@H](NC(=O)[C@H](CC(C)C)NC(=O)[C@H](Cc1c[nH]cn1)NC(=O)CNC(=O)[C@@H](NC(=O)[C@H](C)NC(=O)[C@H](Cc1c[nH]c2ccccc12)NC(=O)[C@H](CCC(N)=O)NC(=O)[C@H](CCCCN)NC(=S)Nc1ccc2c(c1)C(=O)OC21c2ccc(O)cc2Oc2cc(O)ccc21)C(C)C)C(N)=O
28.3	CSCC[C@H](NC(=O)[C@H](CC(C)C)NC(=O)[C@H](Cc1cnc[nH]1)NC(=O)CNC(=O)[C@@H](NC(=O)[C@H](C)NC(=O)[C@H](Cc1c[nH]c2ccccc12)NC(=O)[C@@H](N)CCC(N)=O)C(C)C)C(N)=O
15	CSCC[C@H](NC(=O)[C@H](CC(C)C)NC(=O)[C@H](Cc1c[nH]cn1)NC(=O)CNC(=O)[C@@H](NC(=O)[C@H](C)NC(=O)[C@H](Cc1c[nH]c2ccccc12)NC(=O)[C@H](CCC(N)=O)NC(=O)[C@H](CCCCNC(=O)CN1CCN(CC(=O)O)CCN(CC(=O)O)CCN(CC(=O)O)CC1)NC(=S)Nc1ccc2c(c1)C(=O)OC21c2ccc(O)cc2Oc2cc(O)ccc21)C(C)C)C(N)=O
9.2	CSCC[C@H](NC(=O)[C@H](CC(C)C)NC(=O)[C@H](Cc1c[nH]cn1)NC(=O)CNC(=O)[C@@H](NC(=O)[C@H](C)NC(=O)[C@H](Cc1c[nH]c2ccccc12)NC(=O)[C@H](CCC(N)=O)NC(=O)CNC(=O)[C@H](CO)NC(=O)CNC(=S)Nc1ccc2c(c1)C(=O)OC21c2ccc(O)cc2Oc2cc(O)ccc21)C(C)C)C(N)=O
9.5	CSCC[C@H](NC(=O)[C@H](CC(C)C)NC(=O)[C@H](Cc1c[nH]cn1)NC(=O)CNC(=O)[C@@H](NC(=O)[C@H](C)NC(=O)[C@H](Cc1c[nH]c2ccccc12)NC(=O)[C@H](CCC(N)=O)NC(=O)[C@H](CCCCNC(=S)Nc1ccc2c(c1)C(=O)OC21c2ccc(O)cc2Oc2cc(O)ccc21)NC(=S)Nc1ccc2c(c1)C(=O)OC21c2ccc(O)cc2Oc2cc(O)ccc21)C(C)C)C(N)=O
20	CSCC[C@H](NC(=O)[C@H](CC(C)C)NC(=O)[C@H](Cc1c[nH]cn1)NC(=O)CNC(=O)[C@@H](NC(=O)[C@H](C)NC(=O)[C@H](Cc1c[nH]c2ccccc12)NC(=O)[C@H](CCC(N)=O)NC(=O)[C@H](CCCCNC(=O)CN(CCN(CCN(CC(=O)O)CC(=O)O)CC(=O)O)CC(=O)O)NC(=S)Nc1ccc2c(c1)C(=O)OC21c2ccc(O)cc2Oc2cc(O)ccc21)C(C)C)C(N)=O
240	CSCC[C@H](NC(=O)[C@H](CC(C)C)NC(=O)[C@H](Cc1c[nH]cn1)NC(=O)CNC(=O)[C@@H](NC(=O)[C@H](C)NC(=O)[C@H](Cc1c[nH]c2ccccc12)NC(=O)[C@H](CCC(N)=O)NC(=O)[C@H](CCCCNC(=O)CN(CCN(CCN(CC(=O)O)CC(=O)O)CC(=O)O)CC(=O)O)NC(=O)CN(CCN(CCN(CC(=O)O)CC(=O)O)CC(=O)O)CC(=O)O)C(C)C)C(N)=O
15.6	CSCC[C@H](NC(=O)[C@H](CC(C)C)NC(=O)[C@H](Cc1c[nH]cn1)NC(=O)CNC(=O)[C@@H](NC(=O)[C@H](C)NC(=O)[C@H](Cc1c[nH]c2ccccc12)NC(=O)[C@H](CCC(N)=O)NC(=O)CNC(=O)[C@H](CO)NC(=O)CNC(=O)[C@H](CCCCN)NC(=S)Nc1ccc2c(c1)C(=O)OC21c2ccc(O)cc2Oc2cc(O)ccc21)C(C)C)C(N)=O
